Data set [1] has as its system Mammalian orthoreovirus 1. The data set is described as follows: Antiviral activity against Reovirus 1 infected in dog MDCK cells assessed as reduction of virus-induced cytopathogenicity. Type of data set: functional, organism-based. The note with it: Mammalian orthoreovirus 1, MDCK. For orientation: Damage to the host cells serves as the signal in cytopathic effect assays.

For the next data set, the system named is Human respirovirus 3. The data set is described as follows: Antiviral activity against Parainfluenza virus 3 infected in dog MDCK cells assessed as reduction of virus-induced cytopathogenicity. The note with it: Human respirovirus 3, MDCK. Format: functional, organism-based.
Data set [2] concerns Respiratory syncytial virus. The data set is described as follows: Antiviral activity against Respiratory syncytial virus infected in human HeLa cells assessed as reduction of virus-induced cytopathogenicity. Type of data set: functional, organism-based.
Data set [3] concerns Coxsackievirus B4. The data set is described as follows: Antiviral activity against Coxsackievirus B4 infected in human HeLa cells assessed as reduction of virus-induced cytopathogenicity. Type of data set: functional, organism-based. The note with it: Enterovirus B.
Data set [4] relates to Vesicular stomatitis virus. The data set is described as follows: Antiviral activity against Vesicular stomatitis virus infected in human HeLa cells assessed as reduction of virus-induced cytopathogenicity. Type of data set: functional, organism-based.
For the next data set, the system named is Feline coronavirus. The data set is described as follows: Antiviral activity against Feline coronavirus infected in cat CRFK cells assessed as reduction of virus-induced cytopathogenicity. Format: functional, organism-based. Particulars: Alphacoronavirus 1, CRFK.
The subject of data set [5] is Felid alphaherpesvirus 1. The data set is described as follows: Antiviral activity against Feline herpes virus infected in cat CRFK cells assessed as reduction of virus-induced cytopathogenicity. Type of data set: functional, organism-based. The note with it: Felid alphaherpesvirus 1, CRFK.
Data set [6] relates to Vesicular stomatitis virus. The data set is described as follows: Antiviral activity against Vesicular stomatitis virus infected in human HEL cells assessed as reduction of virus-induced cytopathogenicity. Format: functional, organism-based.
The subject of data set [7] is Human alphaherpesvirus 2. The data set is described as follows: Antiviral activity against Herpes simplex virus 2 infected in human HEL cells assessed as reduction of virus-induced cytopathogenicity. Format: functional, organism-based. Particulars: Human alphaherpesvirus 2, HEL.
In data set [8] the test system is Human alphaherpesvirus 1. The data set is described as follows: Antiviral activity against Herpes simplex virus 1 infected in human HEL cells assessed as reduction of virus-induced cytopathogenicity. Format: functional, organism-based. Particulars: Human alphaherpesvirus 1, HEL.
Data set [9] has as its system Human betaherpesvirus 5. The data set is described as follows: Antiviral activity against Human cytomegalovirus infected in human HEL cells assessed as reduction of virus-induced cytopathogenicity. Type of data set: functional, organism-based. The note with it: Human betaherpesvirus 5, HEL.
Data set [10] deals with Human immunodeficiency virus 2. The data set is described as follows: Antiviral activity against Human immunodeficiency virus 2 infected in human CEM cells assessed as reduction of virus-induced cytopathogenicity. The note with it: Human immunodeficiency virus 2, CCRF-CEM. Type of data set: functional, organism-based.
Data set [11] has as its system Human immunodeficiency virus 1. The data set is described as follows: Antiviral activity against Human immunodeficiency virus 1 infected in human CEM cells assessed as reduction of virus-induced cytopathogenicity. Format: functional, organism-based. The note with it: Human immunodeficiency virus 1, CCRF-CEM.
A short description of data set [12]: Cytotoxicity against cat CRFK cells assessed as alteration of cell morphology up to 100 uM by microscopic analysis. Type of data set: cell-based, Felis catus.
Data set [13] is described as follows: Cytotoxicity against dog MDCK cells assessed as alteration of cell morphology up to 100 uM by microscopic analysis. Type of data set: cell-based, Canis lupus familiaris.
Data set [14] in a line: Cytotoxicity against human HeLa cells assessed as alteration of cell morphology up to 100 uM by microscopic analysis. Type of data set: cell-based.
Data set [15] can be described thus: Cytotoxicity against human HEL cells assessed as alteration of cell morphology up to 100 uM by microscopic analysis. Format: cell-based.
A short description of data set [16]: Cytotoxicity against human CEM cells assessed as alteration of cell morphology by microscopic analysis. Format: cell-based. The note with it: CEM cells (CCRF-CEM).
In data set [17] the test system is Punta Toro virus. The data set is described as follows: Antiviral activity against Punta Toro virus infected in dog MDCK cells assessed as reduction of virus-induced cytopathogenicity. Type of data set: functional, organism-based.
Data set [18] deals with Coxsackievirus B4. The data set is described as follows: Antiviral activity against Coxsackievirus B4 infected in dog MDCK cells assessed as reduction of virus-induced cytopathogenicity. Particulars: Enterovirus B. Type of data set: functional, organism-based.
The next data set relates to Sindbis virus. The data set is described as follows: Antiviral activity against Sindbis virus infected in dog MDCK cells assessed as reduction of virus-induced cytopathogenicity. Format: functional, organism-based.
Data set [19] has as its system Human alphaherpesvirus 3. The data set is described as follows: Antiviral activity against TK- Varicella zoster virus O7-1. The note with it: Human alphaherpesvirus 3, O7-1. Format: functional, organism-based.
Data set [20] relates to Human alphaherpesvirus 3. The data set is described as follows: Antiviral activity against TK+ Varicella zoster virus OKA. Particulars: Human alphaherpesvirus 3, strain Oka vaccine. Type of data set: functional.
For data set [21], the system named is Human betaherpesvirus 5. The data set is described as follows: Antiviral activity against Human cytomegalovirus at non-toxic concentration. Format: functional, organism-based.
The next data set concerns Vaccinia virus. The data set is described as follows: Antiviral activity against Vaccinia virus at non-toxic concentration. Type of data set: functional, organism-based. Particulars: Orthopoxvirus vaccinia.
Data set [22] has as its system Felid alphaherpesvirus 1. The data set is described as follows: Antiviral activity against Feline herpes virus at non-toxic concentration. Format: functional, organism-based.
For data set [23], the system named is Human alphaherpesvirus 2. The data set is described as follows: Antiviral activity against Herpes simplex virus 2 at non-toxic concentration. Type of data set: functional, organism-based.
Data set [24] concerns Human alphaherpesvirus 1. The data set is described as follows: Antiviral activity against Herpes simplex virus 1 at non-toxic concentration. Type of data set: functional, organism-based.
Data set [25] concerns Punta Toro virus. The data set is described as follows: Antiviral activity against Punta Toro virus infected in african green monkey Vero cells. Type of data set: functional, organism-based.
A short description of data set [26]: Cytotoxicity against cat CRFK cells assessed as decrease in cell viability after 3 days by CellTiter 96 Aqueous One solution assay. Format: cell-based, Felis catus. The note with it: 72 h.
Data set [27] relates to Coxsackievirus B4. The data set is described as follows: Antiviral activity against Coxsackievirus B4 infected in african green monkey Vero cells. Format: functional, organism-based. Particulars: Enterovirus B.
The subject of the next data set is MT4. The data set is described as follows: Cytotoxicity against human MT4 cells assessed as decrease in cell viability after 5 days by CellTiter Glo assay. The note with it: mt4, 120 h. Type of data set: cell-based. In short, it runs like this:
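MT-4 cells, 2000/well, in RPMI 1640 with 10% FBS plus penicillin/streptomycin; 3-fold serial dilutions, 10 concentrations, final DMSO ≤0.5%; 10 µM puromycin and 0.5% DMSO controls.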
For orientation: ATP-based viability assays read luminescence as a measure of living cells.

The test system of data set [28] is Feline immunodeficiency virus. The data set is described as follows: Antiviral activity against Feline immunodeficiency virus infected in cat CRFK cells assessed as decrease in FIV p24 antigen level treated post-viral infection measured after 6 days by ELISA. Type of data set: functional, organism-based. Particulars: 144 h. In short, it runs like this: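 CrFK cells (5000/well) pre-seeded 24 h at 37 °C, 5% CO2; washed with PBS containing 50 µg/ml DEAE-dextran, inoculated with 100 CCID50 FIV plus serial compound dilutions; after 2 h washed and overlaid with 5% FCS DMEM plus compound.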
For orientation: ELISA stands for enzyme-linked immunosorbent assay.

In data set [29] the test system is Human immunodeficiency virus 1. The data set is described as follows: Antiviral activity against Human immunodeficiency virus 1 3B infected in human MT4 cells assessed as reduction of virus-induced cytopathicity treated post-viral infection measured after 5 days by Cell-Titer Glo assay. Format: functional, organism-based. The note with it: MT4, 120 h.

The structures appear in SMILES notation. Calls of active or inactive are those of the source. The calls are words filed in the database; no cut-off is given here.

As a reminder, the EC50 is the concentration at which the effect is half-maximal. For orientation: CC50 means the concentration that lowers cell viability or growth by half.

As to `C[C@@H](O)CNc1nc(N)nc2c1ncn2C[C@@H](C)O`, the EC50 (in data set [1]; with Human respirovirus 3; in [2]; in the data set with Coxsackievirus B4 [3]; in data set [4]; in the data set with Feline coronavirus) was over 100 µg/mL throughout. Further, the EC50 (with Felid alphaherpesvirus 1 [5]; in data set [6]; in the data set with Human alphaherpesvirus 2 [7]; with Human alphaherpesvirus 1 [8]; in the data set on Human betaherpesvirus 5 [9]; in data set [10]) was over 100 µg/mL each time. The EC50 (in data set [11]; in the data set with Punta Toro virus [17]; in the data set on Coxsackievirus B4 [18]; with Sindbis virus) was over 100 µg/mL throughout. Also, the MCC in data set [12], in [13], in data set [14], in data set [15] and in [16] was over 100 µg/mL each time.
For the compound `CCCCCCCCCCCCCCCCOCCCOP(=O)([O-])CO[C@H](C)Cn1cnc2c(N)nc(N)nc21.[Na+]`, the EC50 with Human alphaherpesvirus 3 [19] was 0.058 µg/mL; in the data set on Human alphaherpesvirus 3 [20], under 0.032 µg/mL; in the data set with Punta Toro virus [25], 12 µg/mL; in the data set with Coxsackievirus B4 [27] it was 9 µg/mL; in data set [28], 0.58 nM; in [29], 2.24 nM. Also, the result in the data set on Human betaherpesvirus 5 [21], in the data set on Vaccinia virus, with Felid alphaherpesvirus 1 [22], in the data set on Human alphaherpesvirus 2 [23] and with Human alphaherpesvirus 1 [24] was inactive. Moreover, the CC50 stood at 96000 nM in [26] and 19800 nM in the data set with MT4.
Take `C[C@H](Cn1cnc2c(NCP(=O)(O)O)nc(N)nc21)OCP(=O)(O)O`: the EC50 (in data set [1]; in the data set with Human respirovirus 3; in data set [2]; with Coxsackievirus B4 [3]; in data set [4]; with Feline coronavirus) was over 100 µg/mL throughout. Further, the EC50 (in the data set with Felid alphaherpesvirus 1 [5]; in [6]; with Human alphaherpesvirus 2 [7]; with Human alphaherpesvirus 1 [8]; in the data set on Human betaherpesvirus 5 [9]; in [10]) was over 100 µg/mL each time. Besides, the EC50 (in [11]; in the data set on Punta Toro virus [17]; in the data set on Coxsackievirus B4 [18]; in the data set on Sindbis virus) was over 100 µg/mL each time. Besides, the MCC in [12], in [13], in data set [14], in [15] and in [16] was over 100 µg/mL in each case.
`C[C@H](Cn1cnc2c(N)nc(N)nc21)OCP(=O)(O)O`: the CC50 was over 500000 nM in data set [26] and over 100000 nM with MT4. The EC50 was found to be 120 nM in [28] and 940 nM in [29].
`CCOC(=O)[C@H](C)NP(=O)(CO[C@H](C)Cn1cnc2c(N)nc(N)nc21)N[C@@H](C)C(=O)OCC`: the cytotoxic concentration (CC50) was 215000 nM in data set [26] and over 100000 nM with MT4. Moreover, the EC50 in data set [28] is 1100 nM; in data set [29], 290 nM.
Turning to `C[C@@H](O)CNc1nc(N)c2ncn(C[C@@H](C)O)c2n1`, the EC50 (in [1]; in the data set on Human respirovirus 3; in data set [2]; in the data set with Coxsackievirus B4 [3]; in data set [4]; with Feline coronavirus) was over 100 µg/mL throughout. Besides, the EC50 (with Felid alphaherpesvirus 1 [5]; in [6]; with Human alphaherpesvirus 2 [7]; with Human alphaherpesvirus 1 [8]; with Human betaherpesvirus 5 [9]; in [10]) was over 100 µg/mL each time. Moreover, the concentration for a half-maximal effect (EC50) (in data set [11]; in the data set with Punta Toro virus [17]; with Coxsackievirus B4 [18]; in the data set with Sindbis virus) was over 100 µg/mL throughout. Also, the MCC in [12], in data set [13], in data set [14], in [15] and in data set [16] was over 100 µg/mL each time.

Source of the values: ChEMBL document CHEMBL2331282, “9-[2-(R)-(Phosphonomethoxy)propyl]-2,6-diaminopurine (R)-PMPDAP and its prodrugs: optimized preparation, including identification of by-products formed, and antiviral evaluation in vitro” (Bioorg Med Chem, 2013).
